Publication PMC5094435 (Saudi Pharmaceutical Journal : SPJ, 2015)
Converted amounts (≈) assume the structure as drawn.

Experiments:
[1] = system: Staphylococcus aureus (MTCC 96); test: Antibacterial activity; type: cell-based; conditions: MTCC96, read-out: MIC, S. aureus
In short: (§1)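 Screened by a standard method against S. aureus MTCC 96, B. subtilis MTCC 121, E. coli MTCC 1652 and P. aeruginosa MTCC 741. Ciprofloxacin was the reference antibiotic. Only compounds active at 100 μg/mL went on to MIC determination.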

[2] = system: Escherichia coli (MTCC 1652); test: Antibacterial activity; type: cell-based; conditions: for MIC: Escherichia coli, MTCC1652, read-out: MIC, E. coli; for MIC, E. coli: E. coli (MTCC 1652)
In short: as §1

[3] = system: Pseudomonas aeruginosa (MTCC 741); test: Antibacterial activity; type: cell-based; conditions: for MIC: Pseudomonas aeruginosa, MTCC741, read-out: MIC, P. aeruginosa; for MIC, P. aeruginosa: P. aeruginosa (MTCC 741)
In short: as §1

[4] = system: Bacillus subtilis (MTCC 121); test: Antibacterial activity; type: cell-based; conditions: MTCC121, read-out: MIC, B. subtilis
In short: as §1

Aspergillus niger = test: Antifungal activity; type: cell-based; conditions: read-out: MIC, A. niger
In short: (§2)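 Run by the poison food technique against Aspergillus niger and Aspergillus flavus. Fluconazole was the reference drug.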

Aspergillus flavus = test: Antifungal activity; type: cell-based; conditions: read-out: MIC, A. flavus
In short: as §2

[5] = system: carrageenan induced edema; test: Anti-inflammatory activity, carrageenan induced rat paw edema; type: in vivo, Wistar rats; conditions: inhibition of edema, rats
In short: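 Used the Winter et al. paw oedema method in Wistar rats of either sex (160–200 g), housed six per cage and acclimatised 48 h. Percent inhibition of oedema was calculated at 1, 2, 3 and 4 h. Diclofenac served as the standard drug.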

MIC [1] [µg/mL]	MIC [2] [µg/mL]	MIC [3] [µg/mL]	MIC [4] [µg/mL]	MIC (Aspergillus niger) [µg/mL]	MIC (Aspergillus flavus) [µg/mL]	MIC, E. coli [2]	MIC, P. aeruginosa [3]	Structure (SMILES)	% Inhibition ± SEM After 1 h [5]	% Inhibition ± SEM After 2 h [5]	% Inhibition ± SEM After 3 h [5]	% Inhibition ± SEM After 4 h [5]
6.25 (≈ 14.6 µM)	12.5 (≈ 29.2 µM)	12.5 (≈ 29.2 µM)	6.25 (≈ 14.6 µM)	6.25 (≈ 14.6 µM)	12.5 (≈ 29.2 µM)			O=C1NC(c2ccc3ccccc3c2)=CC1=Cc1cc2cc([N+](=O)[O-])ccc2nc1Cl [Compound 6d, 3-[(2-Chloro-6-nitroquinolin-3-yl)methylene]-5-(naphthalene-2-yl)-1H-pyrrol-2(3H)-one]	58 ± 0.25^∗ %	60 ± 0.22^∗∗ %	29 ± 0.16%	48 ± 0.15^∗ %
50 (≈ 106 µM)	25 (≈ 52.9 µM)	> 100	> 100	50 (≈ 106 µM)	> 100			O=C1C(=Cc2cc3ccccc3nc2Cl)C=C(c2ccc3ccccc3c2)N1Cc1ccccc1 [Compound 7a, 1-Benzyl-3-[(2-chloroquinolin-3-yl)methylene]-5-(naphthalene-2-yl)-1H-pyrrol-2(3H)-one]	52 ± 0.13^∗ %	62 ± 0.27^∗∗ %	28 ± 0.34%	57 ± 0.13^∗∗ %
25 (≈ 59 µM)	> 100	> 100	50 (≈ 118 µM)	50 (≈ 118 µM)	50 (≈ 118 µM)	did not show any inhibition	did not show any inhibition	Cc1ccc2nc(Cl)c(C=C3C=C(c4ccc(-c5ccccc5)cc4)OC3=O)cc2c1 [Compound 5g, 3-[(2-Chloro-6-methylquinolin-3-yl)methylene]-5-(biphenyl-4-yl)furan-2(3H)-one]	67 ± 0.12^∗∗ %	62 ± 0.11^∗∗ %	46 ± 0.33%	56 ± 0.06^∗∗ %
50 (≈ 100 µM)	> 100	> 100	> 100	50 (≈ 100 µM)	> 100	did not show any inhibition	did not show any inhibition	O=C1C(=Cc2cc3ccccc3nc2Cl)C=C(c2ccc(-c3ccccc3)cc2)N1Cc1ccccc1 [Compound 7e, 1-Benzyl-3-[(2-chloroquinolin-3-yl)methylene]-5-(biphenyl-4-yl)-1H-pyrrol-2(3H)-one]	78 ± 0.12^∗∗ %	51 ± 0.11^∗∗ %	44 ± 0.08%	41 ± 0.08%
25 (≈ 59.1 µM)	50 (≈ 118 µM)	50 (≈ 118 µM)	12.5 (≈ 29.6 µM)	25 (≈ 59.1 µM)	12.5 (≈ 29.6 µM)			Cc1ccc2nc(Cl)c(C=C3C=C(c4ccc(-c5ccccc5)cc4)NC3=O)cc2c1 [Compound 6g, 3-[(2-Chloro-6-methylquinolin-3-yl)methylene]-5-(biphenyl-4-yl)-1H-pyrrol-2(3H)-one]	52 ± 0.08^∗ %	48 ± 0.24^∗∗ %	25 ± 0.17%	36 ± 0.19%
25 (≈ 48.7 µM)	> 100	> 100	50 (≈ 97.5 µM)	25 (≈ 48.7 µM)	50 (≈ 97.5 µM)	did not show any inhibition	did not show any inhibition	Cc1ccc2nc(Cl)c(C=C3C=C(c4ccc(-c5ccccc5)cc4)N(Cc4ccccc4)C3=O)cc2c1 [Compound 7g, 1-Benzyl-3-[(2-chloro-6-methylquinolin-3-yl)methylene]-5-(biphenyl-4-yl)-1H-pyrrol-2(3H)-one]	69 ± 0.03^∗∗ %	54 ± 0.14^∗∗ %	30 ± 0.20%	40 ± 0.16%
25 (≈ 62.8 µM)	> 100	> 100	50 (≈ 126 µM)	50 (≈ 126 µM)	> 100	did not show any inhibition	did not show any inhibition	Cc1ccc2nc(Cl)c(C=C3C=C(c4ccc5ccccc5c4)OC3=O)cc2c1 [Compound 5c, 3-[(2-Chloro-6-methylquinolin-3-yl)methylene]-5-(naphthalene-2-yl)furan-2(3H)-one]	69 ± 0.12^∗∗ %	66 ± 0.25^∗∗ %	47 ± 0.17%	59 ± 0.12^∗∗ %
6.25 (≈ 18.9 µM)	6.25 (≈ 18.9 µM)	6.25 (≈ 18.9 µM)						O=C(O)c1cn(C2CC2)c2cc(N3CCNCC3)c(F)cc2c1=O [Standard-1, Ciprofloxacin, reference compound]				
12.5 (≈ 30.6 µM)	> 100	50 (≈ 122 µM)	50 (≈ 122 µM)	50 (≈ 122 µM)	25 (≈ 61.1 µM)			O=C1NC(c2ccc(-c3ccccc3)cc2)=CC1=Cc1cc2ccccc2nc1Cl [Compound 6e, 3-[(2-Chloroquinolin-3-yl)methylene]-5-(biphenyl-4-yl)-1H-pyrrol-2(3H)-one]	38 ± 0.21%	48 ± 0.21^∗∗ %	44 ± 0.33%	35 ± 0.32%
50 (≈ 130 µM)	> 100	> 100	50 (≈ 130 µM)	50 (≈ 130 µM)	> 100	did not show any inhibition	did not show any inhibition	O=C1OC(c2ccc3ccccc3c2)=CC1=Cc1cc2ccccc2nc1Cl [Compound 5a, 3-[(2-Chloroquinolin-3-yl)methylene]-5-(naphthalene-2-yl)furan-2(3H)-one]	67 ± 0.14^∗∗ %	62 ± 0.11^∗∗ %	46 ± 0.26%	57 ± 0.27^∗∗ %
12.5 (≈ 31.5 µM)	> 100	50 (≈ 126 µM)	12.5 (≈ 31.5 µM)	25 (≈ 63 µM)	12.5 (≈ 31.5 µM)			Cc1ccc2nc(Cl)c(C=C3C=C(c4ccc5ccccc5c4)NC3=O)cc2c1 [Compound 6c, 3-[(2-Chloro-6-methylquinolin-3-yl)methylene]-5-(naphthalene-2-yl)-1H-pyrrol-2(3H)-one]	32 ± 0.02%	55 ± 0.22^∗∗ %	47 ± 0.24%	42 ± 0.20%
25 (≈ 61 µM)	> 100	> 100	50 (≈ 122 µM)	25 (≈ 61 µM)	50 (≈ 122 µM)			O=C1OC(c2ccc(-c3ccccc3)cc2)=CC1=Cc1cc2ccccc2nc1Cl [Compound 5e, 3-[(2-Chloroquinolin-3-yl)methylene]-5-(biphenyl-4-yl)furan-2(3H)-one]	63 ± 0.09^∗ %	60 ± 0.22^∗∗ %	53 ± 0.18%	59 ± 0.12^∗∗ %
12.5 (≈ 28.1 µM)	50 (≈ 113 µM)	> 100	25 (≈ 56.3 µM)	25 (≈ 56.3 µM)	25 (≈ 56.3 µM)			O=C1OC(c2ccc(-c3ccccc3)cc2)=CC1=Cc1cc2cc(Cl)ccc2nc1Cl [Compound 5f, 3-[(2,6-Dichloroquinolin-3-yl)methylene]-5-(biphenyl-4-yl)furan-2(3H)-one]	63 ± 0.13^∗∗ %	58 ± 0.21^∗∗ %	53 ± 0.17%	58 ± 0.12^∗∗ %
25 (≈ 65.3 µM)	> 100	50 (≈ 131 µM)	25 (≈ 65.3 µM)	25 (≈ 65.3 µM)	25 (≈ 65.3 µM)			O=C1NC(c2ccc3ccccc3c2)=CC1=Cc1cc2ccccc2nc1Cl [Compound 6a, 3-[(2-Chloroquinolin-3-yl)methylene]-5-(naphthalene-2-yl)-1H-pyrrol-2(3H)-one]	64 ± 0.06^∗ %	53 ± 0.18^∗∗ %	49 ± 0.10%	36 ± 0.32%
			6.25 (≈ 20.4 µM)	6.25 (≈ 20.4 µM)	6.25 (≈ 20.4 µM)			OC(Cn1cncn1)(Cn1cncn1)c1ccc(F)cc1F [Standard-2, Fluconazole, reference compound]				
25 (≈ 51.3 µM)	50 (≈ 103 µM)	> 100	50 (≈ 103 µM)	50 (≈ 103 µM)	25 (≈ 51.3 µM)			Cc1ccc2nc(Cl)c(C=C3C=C(c4ccc5ccccc5c4)N(Cc4ccccc4)C3=O)cc2c1 [Compound 7c, 1-Benzyl-3-[(2-chloro-6-methylquinolin-3-yl)methylene]-5-(naphthalene-2-yl)-1H-pyrrol-2(3H)-one]	78 ± 0.12^∗∗ %	71 ± 0.28^∗∗ %	57 ± 0.25^∗ %	61 ± 0.21^∗∗ %
6.25 (≈ 14.1 µM)	50 (≈ 113 µM)	25 (≈ 56.4 µM)	6.25 (≈ 14.1 µM)	6.25 (≈ 14.1 µM)	12.5 (≈ 28.2 µM)			O=C1NC(c2ccc(-c3ccccc3)cc2)=CC1=Cc1cc2cc(Cl)ccc2nc1Cl [Compound 6f, 3-[(2,6-Dichloroquinolin-3-yl)methylene]-5-(biphenyl-4-yl)-1H-pyrrol-2(3H)-one]	48 ± 0.13%	63 ± 0.27^∗∗ %	25 ± 0.34%	42 ± 0.20%
